Measured values gathered from unrelated publications.
Compare with care: the assays were run in different laboratories.
Target: Vascular endothelial growth factor receptor 3 (FLT4, Homo sapiens, UniProt P35916)

CC(=O)C1=C(C)N(c2cccc(C(F)(F)F)c2)C(=O)N[C@@H]1c1ccc(C#N)nc1  remaining binding (cell-free assay; competition with immobilised ligand; 1 µM): 100%
COc1cc2ncnc(Nc3ccc(Oc4ccccc4)cc3C)c2cc1OC  inhibition (enzyme activity; inhibitor; 1 µM): 17%
Cc1cc(NC(=O)c2cccc3cc(-c4cccc5[nH]nc(N)c45)ccc23)ccc1F  activity vs control (enzyme activity; inhibitor; 0.1 µM): 1%
N#CC1(c2ccccn2)CCN(Cc2cc(C(=O)N3CCCC3)c(=O)n3ccccc23)CC1  remaining binding (cell-free assay; competition with immobilised ligand; 1 µM): 86%
CC/C(=N\NC(=O)NCc1cccc(O)c1)c1ccc(O)c(C)c1O  inhibition (enzyme activity; inhibitor; 0.1 µM): 6.1%
O=C(O)[C@H]1[C@H](Cn2nnc3ccccc3c2=O)CC[C@@H]1C(=O)c1ccc(OCCC2CCOCC2)cc1  remaining binding (cell-free assay; competition with immobilised ligand; 1 µM): 81%
CCCS(=O)(=O)Nc1ccc(F)c(C(=O)c2c[nH]c3ncc(-c4ccc(Cl)cc4)cc23)c1F  inhibition (enzyme activity; inhibitor; 1 µM): < 10%
Nc1ncnc2occ(-c3ccc(NC(=O)Nc4cc(C(F)(F)F)ccc4F)cc3)c12  remaining signal (cell-free assay; 20 µM): 0%
O=C(N[C@H]1CCCCC/C=C\C2C[C@@]2(C(=O)O)NC(=O)[C@@H]2C[C@@H](Oc3ccncc3)CN2C1=O)OC1CCCC1 (some centres unmarked)  remaining binding (cell-free assay; competition with immobilised ligand; 1 µM): 93%
N#CCCc1ccc2c(c1)-c1[nH]c3ccc([N+](=O)[O-])cc3c1CC(=O)N2  remaining signal (cell-free assay; 0.5 µM): 66.5%
CN(C(=O)c1ccccc1)c1cc(N(C)c2ccc3c(c2)CCc2ccc(C(=O)NCCN4CCOCC4)cc2C3=O)ccc1F  remaining binding (cell-free assay; competition with immobilised ligand; 1 µM): 87%
CNC(=O)c1cc(Oc2ccc(NC(=O)Nc3ccc(Cl)c(C(F)(F)F)c3)cc2)ccn1  remaining signal (cell-free assay; 0.5 µM): 43%
CCCOc1ccc(OC)c(F)c1C(=O)c1ccc(C(=O)N[C@@H]2CNC[C@H]2NC(=O)c2ccc3[nH]ncc3c2)cc1  remaining activity (enzyme activity; inhibitor; 10 µM): 8%
Cc1ccc(C(=O)Nc2ccc(CN3CCN(C)CC3)c(C(F)(F)F)c2)cc1C#Cc1cnc2cccnn12  remaining signal (cell-free assay; 23.5 nM): 35%
Cc1cc(NC(=O)c2cccc(S(F)(F)(F)(F)F)c2)cc(-n2ccn3nc(-c4cccnc4)cc23)c1  remaining binding (cell-free assay; competition with immobilised ligand; 1 µM): 82.3%
COc1cc2nccc(Oc3ccc(NC(=O)c4c5n(n(-c6ccc(F)cc6)c4=O)CCCC5)cc3)c2cc1OC  inhibition (enzyme activity; inhibitor; 0.1 µM): 47%
O=C1NC(=O)c2cc(Nc3ccc(F)cc3)c(Nc3ccc(F)cc3)cc21  remaining signal (cell-free assay; 0.5 µM): 102%
Cc1cnc(NC2CCOCC2)nc1-n1cnc(C(=O)NC(CN)c2cc(F)cc(Cl)c2)c1 (centres unmarked)  remaining activity (enzyme activity; inhibitor; radiometric; 1 µM): 107%
O=C(Nc1cnn(-c2csc(C(=O)NC3COC3)c2)c1)Nc1ccccc1Cl  remaining activity (enzyme activity; inhibitor; 5 µM): 93.5%
Clc1ccc(Nc2nnc(Cc3ccncc3)c3ccccc23)cc1  remaining signal (cell-free assay; 0.5 µM): 62.8%
